Data as given in ChEMBL document CHEMBL1799916, “Novel 3,5-bis(bromohydroxybenzylidene)piperidin-4-ones as coactivator-associated arginine methyltransferase 1 inhibitors: enzyme selectivity and cellular activity” (J Med Chem, 2011).
Calls of active or inactive are those of the source. No cut-off for these calls is given here.

What was measured:
[1] = target: T1, Histone-lysine N-methyltransferase SETD7 (Homo sapiens) (UniProt Q8WTS6); experiment: Inhibition of SET7-mediated methylation of histone H3 at 100 uM after 90 mins by scintillation counting in presence of S-adenosyl-l-[methyl-3H]methionine
T1 sequence (whole entry): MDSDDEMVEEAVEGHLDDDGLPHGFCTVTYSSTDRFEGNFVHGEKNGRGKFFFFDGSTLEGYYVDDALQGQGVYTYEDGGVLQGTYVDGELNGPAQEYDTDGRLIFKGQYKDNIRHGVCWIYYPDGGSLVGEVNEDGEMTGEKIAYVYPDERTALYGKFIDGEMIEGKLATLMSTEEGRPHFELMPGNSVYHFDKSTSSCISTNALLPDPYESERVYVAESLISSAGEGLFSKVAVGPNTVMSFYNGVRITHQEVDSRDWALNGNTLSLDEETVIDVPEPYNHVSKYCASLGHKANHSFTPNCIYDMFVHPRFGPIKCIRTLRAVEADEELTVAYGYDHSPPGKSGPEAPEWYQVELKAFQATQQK
Summary of the method: (§1)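 Compound at 100 μM with 0.1–0.2 μM recombinant enzyme and 0.5–1.5 μM substrate in PBS pH 7.4 containing [³H]AdoMet. Incubated 30 °C for 90 min, then SDS-PAGE, PVDF transfer and overnight film fluorography. Ponceau-stained substrate bands cut out and dpm counted by liquid scintillation.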

[2] = target: T2, Histone-arginine methyltransferase CARM1 (Homo sapiens) (UniProt Q86X55); experiment: Inhibition of CARM1-mediated methylation of PABP1 at 100 uM after 90 mins by scintillation counting in presence of S-adenosyl-l-[methyl-3H]methionine; summary of the method: as §1
T2 sequence (whole entry): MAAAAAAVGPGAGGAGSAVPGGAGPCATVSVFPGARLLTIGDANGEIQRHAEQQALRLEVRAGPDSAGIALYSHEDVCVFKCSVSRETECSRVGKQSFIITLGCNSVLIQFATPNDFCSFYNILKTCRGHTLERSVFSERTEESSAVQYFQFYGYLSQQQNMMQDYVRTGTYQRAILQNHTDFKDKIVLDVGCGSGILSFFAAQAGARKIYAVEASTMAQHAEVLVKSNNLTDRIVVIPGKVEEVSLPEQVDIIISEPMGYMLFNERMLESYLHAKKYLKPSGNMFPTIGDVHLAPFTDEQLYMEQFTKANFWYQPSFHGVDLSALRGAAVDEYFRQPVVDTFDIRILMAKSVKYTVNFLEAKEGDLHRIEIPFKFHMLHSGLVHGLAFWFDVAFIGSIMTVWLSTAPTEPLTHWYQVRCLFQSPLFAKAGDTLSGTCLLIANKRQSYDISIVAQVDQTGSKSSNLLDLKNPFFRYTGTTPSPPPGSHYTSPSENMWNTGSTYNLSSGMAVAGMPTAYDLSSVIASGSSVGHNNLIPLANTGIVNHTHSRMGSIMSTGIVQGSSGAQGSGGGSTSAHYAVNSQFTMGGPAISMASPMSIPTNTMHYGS

[3] = target: T2, Histone-arginine methyltransferase CARM1 (Homo sapiens); experiment: Inhibition of CARM1-mediated methylation of histone H3 at 100 uM after 90 mins by scintillation counting in presence of S-adenosyl-l-[methyl-3H]methionine; summary of the method: as §1
[4] = target: Protein arginine N-methyltransferase 1 (Homo sapiens, UniProt Q99873); experiment: Inhibition of PRMT1-mediated methylation of NPL3 after 90 mins by scintillation counting in presence of S-adenosyl-l-[methyl-3H]methionine
[5] = target: T2, Histone-arginine methyltransferase CARM1 (Homo sapiens); experiment: Inhibition of CARM1-mediated methylation of CA150 at 100 uM after 90 mins by scintillation counting in presence of S-adenosyl-l-[methyl-3H]methionine; summary of the method: as §1
[6] = target: T3, Histone-lysine N-methyltransferase SETD7 (Homo sapiens, UniProt Q8WTS6); experiment: Inhibition of SET7-mediated methylation of histone H3 after 90 mins by scintillation counting in presence of S-adenosyl-l-[methyl-3H]methionine
T3 sequence (Q8WTS6 whole entry): T1 sequence (whole entry)

[7] = target: Histone-lysine N-methyltransferase, H3 lysine-79 specific (Homo sapiens) (UniProt Q8TEK3); experiment: Inhibition of DOTL1-mediated methylation of nucleosome at 100 uM after 90 mins by scintillation counting in presence of S-adenosyl-l-[methyl-3H]methionine; summary of the method: as §1
[8] = target: T4, Histone-lysine N-methyltransferase EHMT2 (Homo sapiens) (UniProt Q96KQ7); experiment: Inhibition of G9a-mediated methylation of histone H3 at 100 uM after 90 mins by scintillation counting in presence of S-adenosyl-l-[methyl-3H]methionine; summary of the method: as §1
T4 sequence (whole entry): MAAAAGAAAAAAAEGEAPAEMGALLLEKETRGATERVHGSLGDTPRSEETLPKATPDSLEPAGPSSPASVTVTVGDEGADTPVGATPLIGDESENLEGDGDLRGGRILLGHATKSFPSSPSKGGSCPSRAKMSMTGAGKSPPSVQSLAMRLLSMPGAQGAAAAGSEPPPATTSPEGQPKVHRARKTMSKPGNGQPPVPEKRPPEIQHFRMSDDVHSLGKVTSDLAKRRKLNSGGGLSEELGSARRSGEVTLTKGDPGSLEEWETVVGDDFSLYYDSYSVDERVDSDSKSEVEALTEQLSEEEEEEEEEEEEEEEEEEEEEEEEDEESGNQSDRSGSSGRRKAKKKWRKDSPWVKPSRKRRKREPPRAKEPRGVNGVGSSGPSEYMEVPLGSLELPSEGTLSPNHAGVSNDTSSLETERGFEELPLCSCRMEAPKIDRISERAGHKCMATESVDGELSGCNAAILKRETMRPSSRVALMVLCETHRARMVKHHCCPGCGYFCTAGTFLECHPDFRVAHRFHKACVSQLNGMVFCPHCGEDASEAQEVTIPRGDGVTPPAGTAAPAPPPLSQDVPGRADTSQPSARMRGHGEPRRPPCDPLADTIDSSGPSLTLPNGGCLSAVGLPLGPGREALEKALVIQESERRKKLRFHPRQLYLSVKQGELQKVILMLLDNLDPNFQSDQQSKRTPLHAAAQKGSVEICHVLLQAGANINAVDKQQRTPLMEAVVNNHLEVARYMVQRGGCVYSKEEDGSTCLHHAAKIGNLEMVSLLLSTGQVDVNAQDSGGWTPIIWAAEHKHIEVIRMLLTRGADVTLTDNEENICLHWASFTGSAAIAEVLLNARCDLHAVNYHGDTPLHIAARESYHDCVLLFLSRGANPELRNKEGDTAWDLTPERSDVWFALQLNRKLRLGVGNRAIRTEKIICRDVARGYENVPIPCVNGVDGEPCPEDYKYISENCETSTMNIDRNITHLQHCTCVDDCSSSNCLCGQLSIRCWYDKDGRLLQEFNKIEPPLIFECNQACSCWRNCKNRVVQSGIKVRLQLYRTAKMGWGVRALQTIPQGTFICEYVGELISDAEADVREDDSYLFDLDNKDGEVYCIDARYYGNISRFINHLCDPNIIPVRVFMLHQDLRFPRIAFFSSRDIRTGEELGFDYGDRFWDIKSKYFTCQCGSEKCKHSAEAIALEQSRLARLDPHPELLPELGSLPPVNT

[9] = target: T2, Histone-arginine methyltransferase CARM1 (Homo sapiens); experiment: Inhibition of CARM1-mediated methylation of SMB at 100 uM after 90 mins by scintillation counting in presence of S-adenosyl-l-[methyl-3H]methionine; summary of the method: as §1

Chain of Protein arginine N-methyltransferase 1 (Q99873 whole entry): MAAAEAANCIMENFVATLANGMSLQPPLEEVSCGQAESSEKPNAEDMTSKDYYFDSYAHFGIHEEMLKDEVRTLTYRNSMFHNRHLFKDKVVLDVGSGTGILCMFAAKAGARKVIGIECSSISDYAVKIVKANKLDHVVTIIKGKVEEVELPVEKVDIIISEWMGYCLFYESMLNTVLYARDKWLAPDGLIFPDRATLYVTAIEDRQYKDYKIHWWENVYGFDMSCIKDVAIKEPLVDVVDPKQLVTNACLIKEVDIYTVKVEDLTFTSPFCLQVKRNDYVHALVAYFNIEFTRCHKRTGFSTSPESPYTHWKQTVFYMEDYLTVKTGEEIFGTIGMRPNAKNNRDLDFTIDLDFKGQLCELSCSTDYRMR
Chain of Histone-lysine N-methyltransferase, H3 lysine-79 specific (Homo sapiens) (Q8TEK3 whole entry, looked up): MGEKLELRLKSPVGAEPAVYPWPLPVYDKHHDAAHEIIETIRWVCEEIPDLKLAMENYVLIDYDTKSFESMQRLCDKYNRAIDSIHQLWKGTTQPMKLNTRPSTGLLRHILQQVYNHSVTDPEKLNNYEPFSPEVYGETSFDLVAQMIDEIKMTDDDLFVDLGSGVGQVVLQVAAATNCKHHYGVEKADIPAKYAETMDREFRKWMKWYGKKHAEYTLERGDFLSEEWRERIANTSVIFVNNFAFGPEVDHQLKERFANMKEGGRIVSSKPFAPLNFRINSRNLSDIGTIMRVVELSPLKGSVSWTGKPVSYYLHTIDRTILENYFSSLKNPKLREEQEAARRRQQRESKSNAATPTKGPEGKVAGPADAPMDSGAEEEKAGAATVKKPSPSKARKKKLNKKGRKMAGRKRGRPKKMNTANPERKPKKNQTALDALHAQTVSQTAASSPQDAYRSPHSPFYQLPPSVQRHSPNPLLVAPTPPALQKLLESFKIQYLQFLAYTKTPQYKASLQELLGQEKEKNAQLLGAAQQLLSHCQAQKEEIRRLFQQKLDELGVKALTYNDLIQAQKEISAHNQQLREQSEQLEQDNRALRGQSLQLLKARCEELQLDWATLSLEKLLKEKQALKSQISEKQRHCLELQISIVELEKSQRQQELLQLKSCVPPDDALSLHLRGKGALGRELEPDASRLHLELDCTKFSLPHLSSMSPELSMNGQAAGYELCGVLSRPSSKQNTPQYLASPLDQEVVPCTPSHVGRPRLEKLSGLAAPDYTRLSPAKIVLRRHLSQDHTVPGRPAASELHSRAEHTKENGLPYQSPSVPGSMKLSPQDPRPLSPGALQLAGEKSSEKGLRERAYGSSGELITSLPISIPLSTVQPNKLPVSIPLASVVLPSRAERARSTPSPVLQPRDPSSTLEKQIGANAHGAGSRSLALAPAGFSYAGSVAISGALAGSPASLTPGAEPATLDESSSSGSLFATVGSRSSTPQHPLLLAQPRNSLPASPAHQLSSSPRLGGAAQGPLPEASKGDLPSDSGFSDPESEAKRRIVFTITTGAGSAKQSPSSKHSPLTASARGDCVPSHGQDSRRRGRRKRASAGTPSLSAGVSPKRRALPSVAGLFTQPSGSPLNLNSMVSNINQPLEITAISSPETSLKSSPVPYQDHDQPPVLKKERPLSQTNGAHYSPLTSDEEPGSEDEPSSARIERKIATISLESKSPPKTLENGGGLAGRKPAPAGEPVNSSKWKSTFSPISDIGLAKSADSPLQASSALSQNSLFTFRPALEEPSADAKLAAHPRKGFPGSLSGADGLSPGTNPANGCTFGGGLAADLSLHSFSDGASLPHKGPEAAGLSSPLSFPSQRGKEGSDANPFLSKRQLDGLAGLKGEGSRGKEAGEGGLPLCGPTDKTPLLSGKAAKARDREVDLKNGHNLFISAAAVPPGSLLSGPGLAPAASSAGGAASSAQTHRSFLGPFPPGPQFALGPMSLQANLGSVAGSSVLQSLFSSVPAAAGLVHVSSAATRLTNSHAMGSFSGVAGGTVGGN

inhibition [1] | inhibition [2] | inhibition [3] | IC50 [4] | inhibition [5] | IC50 [6] | inhibition [7] | inhibition [8] | inhibition [9] | Structure (SMILES)
inactive | Active | Active | > 667 µM | Active | 149 µM | inactive | inactive | Active | O=C1/C(=C/c2ccc(O)c(Br)c2)CN(CC(=O)c2ccccc2)C/C1=C\c1ccc(O)c(Br)c1
inactive | Active | Active | > 667 µM | Active | > 667 µM | inactive | inactive | Active | O=C1/C(=C/c2ccc(O)c(Br)c2)CN(Cc2ccccc2)C/C1=C\c1ccc(O)c(Br)c1
inactive | Active | Active | > 667 µM | Active | 174 µM | inactive | inactive | Active | O=C1/C(=C/c2ccc(O)c(Br)c2)CN(Cc2cccc(Cl)c2)C/C1=C\c1ccc(O)c(Br)c1
